Experimental data taken from ChEMBL document CHEMBL3414488, “When structure-affinity relationships meet structure-kinetics relationships: 3-((Inden-1-yl)amino)-1-isopropyl-cyclopentane-1-carboxamides as CCR2 antagonists” (Eur J Med Chem, 2015).
Active and inactive are the calls of the source. The rule behind the calls is not given here.

Columns and labels:
[1] = Residence time of the compound
[2] = biological target: T1, C-C chemokine receptor type 2 (Homo sapiens, UniProt P41597); experiment: Displacement of [3H]INCB3344 from human CCR2 receptor expressed in human U2OS cell membrane assessed as kinetic rate index at Ki by dual-point competition association assay relative to control; type: cell membranes
Procedure, shortened: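 U2OS–CCR2 membranes (10 μg) incubated with 1.8 nM [3H]INCB3344 at 25 °C for 50 min (t1) or 240 min (t2). Unlabeled ligand was present at 1-fold its Ki from 125I-CCL2 displacement. KRI = specific binding at t1 divided by specific binding at t2.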
Target sequence in this assay (P41597 whole entry, looked up): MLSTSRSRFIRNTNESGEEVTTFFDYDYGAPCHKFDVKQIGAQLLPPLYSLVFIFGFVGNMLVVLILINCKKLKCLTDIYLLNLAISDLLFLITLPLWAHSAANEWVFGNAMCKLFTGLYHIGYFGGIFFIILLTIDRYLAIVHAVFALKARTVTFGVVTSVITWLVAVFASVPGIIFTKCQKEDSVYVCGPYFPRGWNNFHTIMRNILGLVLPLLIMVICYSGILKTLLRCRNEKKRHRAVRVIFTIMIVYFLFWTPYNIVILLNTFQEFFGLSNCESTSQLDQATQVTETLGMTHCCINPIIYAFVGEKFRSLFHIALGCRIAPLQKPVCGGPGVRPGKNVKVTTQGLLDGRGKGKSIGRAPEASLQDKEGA

[3] = biological target: T1, C-C chemokine receptor type 2; experiment: Displacement of 0.1 nM [125I]CCL2 from human CCR2 expressing human U2OS cell membrane by scintillation spectrometry; type: cell membranes
Procedure, shortened: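 U2OS–CCR2 membranes (15 μg) incubated 150 min at 37 °C with 0.1 nM 125I-CCL2 with or without competitor. Ki derived from IC50 by Cheng–Prusoff. Mean ± S.E.M. of at least 3 experiments in duplicate.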
Target sequence in this assay (P41597 whole entry): as the sequence (P41597 whole entry, looked up) above

[4] = biological target: T1, C-C chemokine receptor type 2; experiment: Antagonist activity at human CCR2 expressing human U2OS cells assessed as inhibition of CCL2-induced G protein activation at 10 uM by [35S]GTPgammaS binding/scintillation spectrometry assay; type: functional, cell-based
Procedure, shortened: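 Membranes (10 μg) in 50 mM Tris-HCl pH 7.4, 5 mM MgCl2, 100 mM NaCl, 1 mM EDTA, 0.05% BSA, 10 μM GDP, 10 μg saponin; 30 min preincubation with 10 μM antagonist at 25 °C, then 10 nM CCL2 for 30 min, then 0.3 nM [35S]GTPγS for 90 min. Stopped with ice-cold buffer, GF/B filtration, scintillation counting.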
Target sequence in this assay (P41597 whole entry, looked up): as above

[5] = biological target: T1, C-C chemokine receptor type 2; experiment: Displacement of 0.1 nM [125I]CCL2 from human CCR2 expressing human U2OS cell membrane by scintillation spectrometry
Target sequence in this assay (P41597 whole entry, looked up): as above

SMILES | Residence time [1] | Ratio [2] | Ki [3] | inhibition [4] | inhibition [5] | Kd [3]
CCC1CC(N[C@@H]2CC[C@@](C(=O)N3CCc4ccc(C(F)(F)F)cc4C3)(C(C)C)C2)c2cc(OC)c(Br)cc21 (stereo not given in full) | 179 min | 1.3 | 83 nM | – | – | –
CC(C)[C@]1(C(=O)N2CCN(c3cc(C(F)(F)F)ccn3)CC2)CC[C@@H](NC2CCc3ccccc32)C1 (stereo not given in full) | 8.3 min | 0.5 | 15 nM | – | – | –
COc1cc(-c2ccc3c(c2)CCC3N[C@@H]2CC[C@@](C(=O)N3CCc4ccc(C(F)(F)F)cc4C3)(C(C)C)C2)c(F)cn1 (stereo not given in full) | – | 0.8 | 12 nM | – | – | –
CC(C)[C@]1(C(=O)N2CCc3ccc(C(F)(F)F)cc3C2)CC[C@@H](N[C@H]2C[C@@H](C)c3cc(Br)ccc32)C1 | 588 min | 1.4 | 1.7 nM | Active | – | –
COc1ccccc1-c1ccc2c(c1)CCC2N[C@@H]1CC[C@@](C(=O)N2CCc3ccc(C(F)(F)F)cc3C2)(C(C)C)C1 (stereo not given in full) | – | – | – | – | 2% | –
CC(C)[C@]1(C(=O)N2CCc3ccc(C(F)(F)F)cc3C2)CC[C@@H](NC2CCc3c(N)cccc32)C1 (stereo not given in full) | – | 0.7 | 4.6 nM | – | – | –
CC(C)[C@]1(C(=O)N2CCc3ccc(C(F)(F)F)cc3C2)CC[C@@H](NC2CCc3cc(-c4cccnc4)ccc32)C1 (stereo not given in full) | – | 0.7 | 10 nM | – | – | –
CC(C)[C@]1(C(=O)N2CCc3ccc(C(F)(F)F)cc3C2)CC[C@@H](NC2CCc3cc(I)ccc32)C1 (stereo not given in full) | 103 min | 1.3 | 4.4 nM | – | – | –
Cc1cccc(-c2ccc3c(c2)CCC3N[C@@H]2CC[C@@](C(=O)N3CCc4ccc(C(F)(F)F)cc4C3)(C(C)C)C2)c1 (stereo not given in full) | – | – | – | – | 24% | –
COc1ccc(OC)c2c1CCC2N[C@@H]1CC[C@@](C(=O)N2CCc3ccc(C(F)(F)F)cc3C2)(C(C)C)C1 (stereo not given in full) | – | 0.8 | 49 nM | – | – | –
COc1ccc(-c2ccc3c(c2)CCC3N[C@@H]2CC[C@@](C(=O)N3CCc4ccc(C(F)(F)F)cc4C3)(C(C)C)C2)cc1 (stereo not given in full) | – | 0.9 | 75 nM | – | – | –
CC(C)[C@]1(C(=O)N2CCc3ccc(C(F)(F)F)cc3C2)CC[C@@H](NC2CCc3ccccc32)C1 (stereo not given in full) | 21 min | 1 | 2.2 nM | – | – | –
CCOc1cncc(-c2ccc3c(c2)CCC3N[C@@H]2CC[C@@](C(=O)N3CCc4ccc(C(F)(F)F)cc4C3)(C(C)C)C2)c1 (stereo not given in full) | – | 0.5 | 10 nM | – | – | –
COc1cc2c(cc1Br)CCC2N[C@@H]1CC[C@@](C(=O)N2CCc3ccc(C(F)(F)F)cc3C2)(C(C)C)C1 (stereo not given in full) | 323 min | 1.3 | 4.5 nM | – | – | –
CC(C)[C@]1(C(=O)NCc2cc(C(F)(F)F)cc(C(F)(F)F)c2)CC[C@@H](NC2CCc3ccccc32)C1 (stereo not given in full) | 9.1 min | 0.8 | – | – | – | –
CO[C@@H]1COCC[C@@H]1N[C@@H]1CC[C@@](C(=O)N2CCc3ncc(C(F)(F)F)cc3C2)(C(C)C)C1 [MK-0812] | 92 min | – | 0.55 nM | – | – | 0.48 nM
Cc1ccc2c(c1)C(N[C@@H]1CC[C@@](C(=O)N3CCc4ccc(C(F)(F)F)cc4C3)(C(C)C)C1)CC2 (stereo not given in full) | – | 0.6 | 23 nM | – | – | –
CC(C)[C@]1(C(=O)N2CCc3ccc(C(F)(F)F)cc3C2)CC[C@@H](NC2CCc3cc(C(F)(F)F)ccc32)C1 (stereo not given in full) | 667 min | 1.4 | 13 nM | Active | – | –
CC(C)[C@]1(C(=O)N2CCc3ccc(C(F)(F)F)cc3C2)CC[C@@H](N[C@@H]2C[C@H](C)c3cc(Br)ccc32)C1 | – | – | 137 nM | – | – | –
COc1cccc(-c2ccc3c(c2)CCC3N[C@@H]2CC[C@@](C(=O)N3CCc4ccc(C(F)(F)F)cc4C3)(C(C)C)C2)c1 (stereo not given in full) | – | 0.8 | 39 nM | – | – | –
CC(C)[C@]1(C(=O)N2CCc3ccc(C(F)(F)F)cc3C2)CC[C@@H](NC2CCc3cc(Br)ccc32)C1 (stereo not given in full) | 213 min | 1.3 | 2.3 nM | – | – | –

SMILES | Residence time [1] | Ratio [2] | Ki [3] | inhibition [4] | inhibition [5] | Kd [3]
CC(C)[C@]1(C(=O)N2CCc3ccc(C(F)(F)F)cc3C2)CC[C@@H](NC2CCc3cc(-c4ccccc4)ccc32)C1 (stereo not given in full) | – | – | – | – | 28% | –
CC(C)[C@]1(C(=O)N2CCc3ccc(C(F)(F)F)cc3C2)CC[C@@H](NC2CCc3ccc(C#N)cc32)C1 (stereo not given in full) | – | 0.6 | 13 nM | – | – | –
CC1CC(N[C@@H]2CC[C@@](C(=O)N3CCc4ccc(C(F)(F)F)cc4C3)(C(C)C)C2)c2ccccc21 (stereo not given in full) | – | 0.7 | 3.4 nM | – | – | –
CC(C)[C@]1(C(=O)N2CCc3ccc(C(F)(F)F)cc3C2)CC[C@@H](NC2CCc3cc(Cl)ccc32)C1 (stereo not given in full) | 100 min | 1.2 | 1.6 nM | – | – | –
CC(C)[C@]1(C(=O)N2CCc3ccc(C(F)(F)F)cc3C2)CC[C@@H](NC2CCc3cc(-c4cccc(C#N)c4)ccc32)C1 (stereo not given in full) | – | 0.7 | 55 nM | – | – | –
CC(C)[C@]1(C(=O)N2CCc3ccc(C(F)(F)F)cc3C2)CC[C@@H](NC2CCc3ccc(Cl)cc32)C1 (stereo not given in full) | – | 0.6 | 7.9 nM | – | – | –
COc1cc2c(cc1OC)C(N[C@@H]1CC[C@@](C(=O)N3CCc4ccc(C(F)(F)F)cc4C3)(C(C)C)C1)CC2 (stereo not given in full) | 63 min | 1 | 1.2 nM | – | – | –
CC(C)[C@]1(C(=O)N2CCc3ccc(C(F)(F)F)cc3C2)CC[C@@H](NC2CCc3c(O)cccc32)C1 (stereo not given in full) | – | 0.7 | 21 nM | – | – | –
CC(C)[C@]1(C(=O)N2CCc3ccc(C(F)(F)F)cc3C2)CC[C@@H](N[C@@H]2CCc3cc(Br)ccc32)C1 | 714 min | 1.7 | 2.4 nM | Active | – | –
CC(C)[C@]1(C(=O)N2CCc3ccc(C(F)(F)F)cc3C2)CC[C@@H](NC2CCc3c(C#N)cccc32)C1 (stereo not given in full) | – | 0.6 | 15 nM | – | – | –
CC(C)[C@]1(C(=O)N2CCc3ccc(C(F)(F)F)cc3C2)CC[C@@H](N[C@H]2C[C@H](C)c3cc(Br)ccc32)C1 | 208 min | 1.2 | 4.6 nM | Active | – | –
CC(C)[C@]1(C(=O)N2CCc3ccc(C(F)(F)F)cc3C2)CC[C@@H](NC2CCc3cc(F)ccc32)C1 (stereo not given in full) | 55 min | 0.9 | 4.9 nM | – | – | –
COc1cncc(-c2ccc3c(c2)CCC3N[C@@H]2CC[C@@](C(=O)N3CCc4ccc(C(F)(F)F)cc4C3)(C(C)C)C2)c1 (stereo not given in full) | – | 0.8 | 41 nM | – | – | –
CC1CC(N[C@@H]2CC[C@@](C(=O)N3CCc4ccc(C(F)(F)F)cc4C3)(C(C)C)C2)c2ccc(Br)cc21 (stereo not given in full) | 345 min | 1.3 | 2 nM | – | – | –
COc1cc2c(cc1Br)C(C)CC2N[C@@H]1CC[C@@](C(=O)N2CCc3ccc(C(F)(F)F)cc3C2)(C(C)C)C1 (stereo not given in full) | 238 min | 1.5 | 13 nM | – | – | –
CC(C)[C@]1(C(=O)N2CCc3ccc(C(F)(F)F)cc3C2)CC[C@@H](N[C@@H]2C[C@@H](C)c3cc(Br)ccc32)C1 | – | – | 199 nM | – | – | –
CC(C)[C@]1(C(=O)N2CCc3ccc(C(F)(F)F)cc3C2)CC[C@@H](N[C@H]2CCc3cc(Br)ccc32)C1 | 15 min | 0.8 | 24 nM | Active | – | –
CC(C)[C@]1(C(=O)N2CCc3ccc(C(F)(F)F)cc3C2)CC[C@@H](NC2CCc3cc(-c4ccc(C#N)cc4)ccc32)C1 (stereo not given in full) | – | 0.9 | 11 nM | – | – | –
Cc1ccccc1-c1ccc2c(c1)CCC2N[C@@H]1CC[C@@](C(=O)N2CCc3ccc(C(F)(F)F)cc3C2)(C(C)C)C1 (stereo not given in full) | – | – | – | – | 46% | –
Cc1cccc2c1CCC2N[C@@H]1CC[C@@](C(=O)N2CCc3ccc(C(F)(F)F)cc3C2)(C(C)C)C1 (stereo not given in full) | – | 0.7 | 31 nM | – | – | –
COc1cc(-c2ccc3c(c2)CCC3N[C@@H]2CC[C@@](C(=O)N3CCc4ccc(C(F)(F)F)cc4C3)(C(C)C)C2)ccn1 (stereo not given in full) | – | 0.6 | 23 nM | – | – | –
